# Laboratory results from ChEMBL document CHEMBL5058577, “EUbOPEN Chemogenomics Library 2 (Multiplex)” (2022).
# System: U2OS
# Assay: Multiplex assay against U2OS
# Assay type: toxicity, cell-based
# Conditions: human
# Summary of the method: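 Imaging took place on a CQ1 microscope at 37°C and 5% CO2 once compound had been added to live cells stained at seeding with Hoechst33342, BioTracker Green Microtubule Cytoskeleton Dye, MitoTracker Red and Annexin V Alexa Fluor 680. CellPathfinder machine-learning gating classed cells as Hoechst high-intensity objects or normal cells, classed normal cells as having healthy, pyknosed or fragmented nuclei, and classed pyknosed cells as mitotic or apoptotic. Tubulin, mitochondrial-mass and membrane-permeability phenotypes are per cents of the healthy-nucleus cells.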
# [1] = 12 h, 1 µM, compound concentration 1 uM, replicate 1
# [2] = 12 h, 1 µM, compound concentration 1 uM, replicate 2
# [3] = 12 h, 10 µM, compound concentration 10 uM, replicate 1
# [4] = 12 h, 10 µM, compound concentration 10 uM, replicate 2
# [5] = 24 h, 1 µM, compound concentration 1 uM, replicate 1
# [6] = 24 h, 1 µM, compound concentration 1 uM, replicate 2
# [7] = 24 h, 10 µM, compound concentration 10 uM, replicate 1
# [8] = 24 h, 10 µM, compound concentration 10 uM, replicate 2
# [9] = 48 h, 1 µM, compound concentration 1 uM, replicate 1
# [10] = 48 h, 1 µM, compound concentration 1 uM, replicate 2
# [11] = 48 h, 10 µM, compound concentration 10 uM, replicate 1
# [12] = 48 h, 10 µM, compound concentration 10 uM, replicate 2
smiles,measurement,setting,value
COCCCN1CCC(NC(=O)c2cc(Cl)c(N)c3c2OCC3)CC1 [PRUCALOPRIDE],Population Apoptotic (%),[1],84%
same,Population Fragmented Nuclei (%),[1],30%
same,Population Healthy Nuclei (%),[1],63%
same,Population Hoechst High Intensity Objects (%),[1],1%
same,Population Membrane Permeable-Phenotype (%),[1],7%
same,Population Mitochondria Different-Phenotype (%),[1],3%
same,Population Mitotic Cells (%),[1],15%
same,Population Normal (%),[1],98%
same,Population Pyknosed Nuclei (%),[1],6%
same,Population Tubulin-Different-Phenotype (%),[1],4%
same,Total Cell Count,[1],207
same,Population Apoptotic (%),[2],87%
same,Population Fragmented Nuclei (%),[2],21%
same,Population Healthy Nuclei (%),[2],71%
same,Population Hoechst High Intensity Objects (%),[2],0%
same,Population Membrane Permeable-Phenotype (%),[2],12%
same,Population Mitochondria Different-Phenotype (%),[2],7%
same,Population Mitotic Cells (%),[2],12%
same,Population Normal (%),[2],99%
same,Population Pyknosed Nuclei (%),[2],7%
same,Population Tubulin-Different-Phenotype (%),[2],8%
same,Total Cell Count,[2],110
same,Population Apoptotic (%),[3],68%
same,Population Fragmented Nuclei (%),[3],22%
same,Population Healthy Nuclei (%),[3],63%
same,Population Hoechst High Intensity Objects (%),[3],3%
same,Population Membrane Permeable-Phenotype (%),[3],4%
same,Population Mitochondria Different-Phenotype (%),[3],0%
same,Population Mitotic Cells (%),[3],31%
same,Population Normal (%),[3],96%
same,Population Pyknosed Nuclei (%),[3],13%
same,Population Tubulin-Different-Phenotype (%),[3],2%
same,Total Cell Count,[3],238
same,Population Apoptotic (%),[4],47%
same,Population Fragmented Nuclei (%),[4],13%
same,Population Healthy Nuclei (%),[4],73%
same,Population Hoechst High Intensity Objects (%),[4],2%
same,Population Membrane Permeable-Phenotype (%),[4],1%
same,Population Mitochondria Different-Phenotype (%),[4],1%
same,Population Mitotic Cells (%),[4],52%
same,Population Normal (%),[4],97%
same,Population Pyknosed Nuclei (%),[4],12%
same,Population Tubulin-Different-Phenotype (%),[4],1%
same,Total Cell Count,[4],140
same,Population Apoptotic (%),[5],80%
same,Population Fragmented Nuclei (%),[5],26%
same,Population Healthy Nuclei (%),[5],65%
same,Population Hoechst High Intensity Objects (%),[5],2%
same,Population Membrane Permeable-Phenotype (%),[5],5%
same,Population Mitochondria Different-Phenotype (%),[5],3%
same,Population Mitotic Cells (%),[5],20%
same,Population Normal (%),[5],97%
same,Population Pyknosed Nuclei (%),[5],8%
same,Population Tubulin-Different-Phenotype (%),[5],5%
same,Total Cell Count,[5],247
same,Population Fragmented Nuclei (%),[6],23%
same,Population Healthy Nuclei (%),[6],69%
same,Population Hoechst High Intensity Objects (%),[6],1%
same,Population Membrane Permeable-Phenotype (%),[6],8%
same,Population Mitochondria Different-Phenotype (%),[6],4%
same,Population Normal (%),[6],98%
same,Population Pyknosed Nuclei (%),[6],7%
same,Population Tubulin-Different-Phenotype (%),[6],7%
same,Total Cell Count,[6],132
same,Population Apoptotic (%),[7],87%
same,Population Fragmented Nuclei (%),[7],23%
same,Population Healthy Nuclei (%),[7],64%
same,Population Hoechst High Intensity Objects (%),[7],4%
same,Population Membrane Permeable-Phenotype (%),[7],5%
same,Population Mitochondria Different-Phenotype (%),[7],2%
same,Population Mitotic Cells (%),[7],12%
same,Population Normal (%),[7],95%
same,Population Pyknosed Nuclei (%),[7],12%
same,Population Tubulin-Different-Phenotype (%),[7],4%
same,Total Cell Count,[7],280
same,Population Apoptotic (%),[8],77%
same,Population Fragmented Nuclei (%),[8],12%
same,Population Healthy Nuclei (%),[8],76%
same,Population Hoechst High Intensity Objects (%),[8],1%
same,Population Membrane Permeable-Phenotype (%),[8],3%
same,Population Mitotic Cells (%),[8],22%
same,Population Normal (%),[8],98%
same,Population Pyknosed Nuclei (%),[8],11%
same,Population Tubulin-Different-Phenotype (%),[8],3%
same,Total Cell Count,[8],161
same,Population Apoptotic (%),[9],85%
same,Population Fragmented Nuclei (%),[9],20%
same,Population Healthy Nuclei (%),[9],73%
same,Population Hoechst High Intensity Objects (%),[9],3%
same,Population Membrane Permeable-Phenotype (%),[9],3%
same,Population Mitochondria Different-Phenotype (%),[9],1%
same,Population Mitotic Cells (%),[9],14%
same,Population Normal (%),[9],96%
same,Population Pyknosed Nuclei (%),[9],6%
same,Population Tubulin-Different-Phenotype (%),[9],3%
same,Total Cell Count,[9],352
same,Population Apoptotic (%),[10],86%
same,Population Healthy Nuclei (%),[10],67%
same,Population Hoechst High Intensity Objects (%),[10],2%
same,Population Membrane Permeable-Phenotype (%),[10],11%
same,Population Mitochondria Different-Phenotype (%),[10],6%
same,Population Mitotic Cells (%),[10],13%
same,Population Normal (%),[10],97%
same,Population Pyknosed Nuclei (%),[10],11%
same,Population Tubulin-Different-Phenotype (%),[10],9%
same,Total Cell Count,[10],199
same,Population Apoptotic (%),[11],88%
same,Population Fragmented Nuclei (%),[11],17%
same,Population Healthy Nuclei (%),[11],69%
same,Population Hoechst High Intensity Objects (%),[11],1%
same,Population Membrane Permeable-Phenotype (%),[11],5%
same,Population Mitochondria Different-Phenotype (%),[11],2%
same,Population Mitotic Cells (%),[11],11%
same,Population Normal (%),[11],98%
same,Population Pyknosed Nuclei (%),[11],12%
same,Population Tubulin-Different-Phenotype (%),[11],2%
same,Total Cell Count,[11],347
same,Population Apoptotic (%),[12],90%
same,Population Fragmented Nuclei (%),[12],11%
same,Population Healthy Nuclei (%),[12],79%
same,Population Membrane Permeable-Phenotype (%),[12],3%
same,Population Mitochondria Different-Phenotype (%),[12],3%
same,Population Mitotic Cells (%),[12],9%
same,Population Pyknosed Nuclei (%),[12],9%
same,Population Tubulin-Different-Phenotype (%),[12],1%
same,Total Cell Count,[12],245
CN1CCC(C(=O)c2cccc(NC(=O)c3c(F)cc(F)cc3F)n2)CC1,Population Apoptotic (%),[1],90%
same,Population Fragmented Nuclei (%),[1],20%
same,Population Healthy Nuclei (%),[1],70%
same,Population Hoechst High Intensity Objects (%),[1],2%
same,Population Membrane Permeable-Phenotype (%),[1],8%
same,Population Mitochondria Different-Phenotype (%),[1],3%
same,Population Mitotic Cells (%),[1],10%
same,Population Normal (%),[1],97%
same,Population Pyknosed Nuclei (%),[1],9%
same,Population Tubulin-Different-Phenotype (%),[1],5%
same,Total Cell Count,[1],218
same,Population Apoptotic (%),[2],57%
same,Population Healthy Nuclei (%),[2],71%
same,Population Hoechst High Intensity Objects (%),[2],1%
same,Population Membrane Permeable-Phenotype (%),[2],9%
same,Population Mitochondria Different-Phenotype (%),[2],11%
same,Population Mitotic Cells (%),[2],42%
same,Population Normal (%),[2],98%
same,Population Pyknosed Nuclei (%),[2],7%
same,Population Tubulin-Different-Phenotype (%),[2],6%
same,Total Cell Count,[2],89
same,Population Apoptotic (%),[3],65%
same,Population Fragmented Nuclei (%),[3],27%
same,Population Healthy Nuclei (%),[3],63%
same,Population Hoechst High Intensity Objects (%),[3],1%
same,Population Membrane Permeable-Phenotype (%),[3],14%
same,Population Mitochondria Different-Phenotype (%),[3],13%
same,Population Mitotic Cells (%),[3],34%
same,Population Normal (%),[3],98%
same,Population Pyknosed Nuclei (%),[3],9%
same,Population Tubulin-Different-Phenotype (%),[3],12%
same,Total Cell Count,[3],270
same,Population Apoptotic (%),[4],64%
same,Population Fragmented Nuclei (%),[4],14%
same,Population Healthy Nuclei (%),[4],68%
same,Population Membrane Permeable-Phenotype (%),[4],15%
same,Population Mitochondria Different-Phenotype (%),[4],18%
same,Population Mitotic Cells (%),[4],35%
same,Population Pyknosed Nuclei (%),[4],16%
same,Population Tubulin-Different-Phenotype (%),[4],15%
same,Total Cell Count,[4],103
same,Population Apoptotic (%),[5],85%
same,Population Fragmented Nuclei (%),[5],22%
same,Population Healthy Nuclei (%),[5],67%
same,Population Hoechst High Intensity Objects (%),[5],2%
same,Population Membrane Permeable-Phenotype (%),[5],4%
same,Population Mitochondria Different-Phenotype (%),[5],3%
same,Population Mitotic Cells (%),[5],14%
same,Population Normal (%),[5],97%
same,Population Pyknosed Nuclei (%),[5],9%
same,Population Tubulin-Different-Phenotype (%),[5],3%
same,Total Cell Count,[5],284
same,Population Apoptotic (%),[6],72%
same,Population Fragmented Nuclei (%),[6],18%
same,Population Healthy Nuclei (%),[6],71%
same,Population Hoechst High Intensity Objects (%),[6],0%
same,Population Membrane Permeable-Phenotype (%),[6],6%
same,Population Mitochondria Different-Phenotype (%),[6],10%
same,Population Mitotic Cells (%),[6],27%
same,Population Normal (%),[6],99%
same,Population Tubulin-Different-Phenotype (%),[6],0%
same,Total Cell Count,[6],113
same,Population Apoptotic (%),[7],82%
same,Population Fragmented Nuclei (%),[7],21%
same,Population Healthy Nuclei (%),[7],68%
same,Population Hoechst High Intensity Objects (%),[7],2%
same,Population Membrane Permeable-Phenotype (%),[7],8%
same,Population Mitochondria Different-Phenotype (%),[7],9%
same,Population Mitotic Cells (%),[7],17%
same,Population Normal (%),[7],97%
same,Population Pyknosed Nuclei (%),[7],9%
same,Population Tubulin-Different-Phenotype (%),[7],5%
same,Total Cell Count,[7],298
same,Population Apoptotic (%),[8],66%
same,Population Fragmented Nuclei (%),[8],15%
same,Population Hoechst High Intensity Objects (%),[8],5%
same,Population Membrane Permeable-Phenotype (%),[8],10%
same,Population Mitochondria Different-Phenotype (%),[8],15%
same,Population Mitotic Cells (%),[8],33%
same,Population Normal (%),[8],94%
same,Population Pyknosed Nuclei (%),[8],15%
same,Population Tubulin-Different-Phenotype (%),[8],10%
same,Total Cell Count,[8],126
same,Population Apoptotic (%),[9],100%
same,Population Fragmented Nuclei (%),[9],17%
same,Population Healthy Nuclei (%),[9],70%
same,Population Hoechst High Intensity Objects (%),[9],2%
same,Population Membrane Permeable-Phenotype (%),[9],4%
same,Population Mitochondria Different-Phenotype (%),[9],1%
same,Population Mitotic Cells (%),[9],0%
same,Population Normal (%),[9],97%
same,Population Pyknosed Nuclei (%),[9],11%
same,Population Tubulin-Different-Phenotype (%),[9],2%
same,Total Cell Count,[9],394
same,Population Apoptotic (%),[10],89%
same,Population Fragmented Nuclei (%),[10],29%
same,Population Healthy Nuclei (%),[10],57%
same,Population Hoechst High Intensity Objects (%),[10],5%
same,Population Membrane Permeable-Phenotype (%),[10],12%
same,Population Mitochondria Different-Phenotype (%),[10],8%
same,Population Mitotic Cells (%),[10],10%
same,Population Normal (%),[10],94%
same,Population Pyknosed Nuclei (%),[10],13%
same,Population Tubulin-Different-Phenotype (%),[10],4%
same,Total Cell Count,[10],149
same,Population Apoptotic (%),[11],85%
same,Population Fragmented Nuclei (%),[11],18%
same,Population Healthy Nuclei (%),[11],69%
same,Population Hoechst High Intensity Objects (%),[11],3%
same,Population Membrane Permeable-Phenotype (%),[11],8%
same,Population Mitochondria Different-Phenotype (%),[11],3%
same,Population Mitotic Cells (%),[11],14%
same,Population Normal (%),[11],96%
same,Population Pyknosed Nuclei (%),[11],12%
same,Population Tubulin-Different-Phenotype (%),[11],3%
same,Total Cell Count,[11],398
same,Population Fragmented Nuclei (%),[12],15%
same,Population Membrane Permeable-Phenotype (%),[12],16%
same,Population Mitochondria Different-Phenotype (%),[12],10%
same,Population Pyknosed Nuclei (%),[12],14%
same,Population Tubulin-Different-Phenotype (%),[12],8%
same,Total Cell Count,[12],189
